According to ChEMBL document CHEMBL1145187:

What was measured:
[1] = biological target: T1, Estrogen receptor (Homo sapiens) (UniProt P03372); experiment: Relative binding affinity for human estrogen receptor alpha
T1 sequence (whole entry): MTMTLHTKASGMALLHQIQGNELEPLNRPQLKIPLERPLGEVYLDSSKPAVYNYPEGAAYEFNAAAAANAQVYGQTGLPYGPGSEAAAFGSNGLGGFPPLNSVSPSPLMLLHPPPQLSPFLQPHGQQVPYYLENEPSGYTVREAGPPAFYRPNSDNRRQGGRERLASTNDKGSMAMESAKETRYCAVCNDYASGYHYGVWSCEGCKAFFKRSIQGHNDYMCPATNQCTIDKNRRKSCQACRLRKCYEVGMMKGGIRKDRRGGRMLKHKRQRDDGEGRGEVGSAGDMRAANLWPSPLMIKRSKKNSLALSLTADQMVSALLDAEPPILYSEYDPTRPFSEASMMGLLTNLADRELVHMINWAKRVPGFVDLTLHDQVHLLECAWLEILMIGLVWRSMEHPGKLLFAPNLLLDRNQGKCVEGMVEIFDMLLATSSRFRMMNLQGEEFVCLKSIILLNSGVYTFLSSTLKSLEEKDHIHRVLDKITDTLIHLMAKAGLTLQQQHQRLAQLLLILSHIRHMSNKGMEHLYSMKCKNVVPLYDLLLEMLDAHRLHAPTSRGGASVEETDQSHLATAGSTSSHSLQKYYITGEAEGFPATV

[2] = biological target: Estrogen receptor beta (Homo sapiens) (UniProt Q92731); experiment: Transcriptional efficacy against human estrogen receptor beta at 10e-6 M; type: functional
How it was run: (§1)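 HEC-1 cells were grown in phenol-red MEM with 5% calf serum and 5% fetal calf serum, then plated in phenol-red-free improved MEM with 5% charcoal dextran-treated calf serum. They were lipofectin-transfected for 5 h at 37 °C with ERβ expression vector, 2ERE-pS2-Luc and pCMV β-galactosidase. Ligand was then added for 24 h.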

[3] = biological target: Estrogen receptor beta (Homo sapiens) (UniProt Q92731); experiment: Transcriptional efficacy against human estrogen receptor beta at 10e-8 M; type: functional; how it was run: as §1

Estrogen receptor beta (Homo sapiens), sequence (Q92731 whole entry): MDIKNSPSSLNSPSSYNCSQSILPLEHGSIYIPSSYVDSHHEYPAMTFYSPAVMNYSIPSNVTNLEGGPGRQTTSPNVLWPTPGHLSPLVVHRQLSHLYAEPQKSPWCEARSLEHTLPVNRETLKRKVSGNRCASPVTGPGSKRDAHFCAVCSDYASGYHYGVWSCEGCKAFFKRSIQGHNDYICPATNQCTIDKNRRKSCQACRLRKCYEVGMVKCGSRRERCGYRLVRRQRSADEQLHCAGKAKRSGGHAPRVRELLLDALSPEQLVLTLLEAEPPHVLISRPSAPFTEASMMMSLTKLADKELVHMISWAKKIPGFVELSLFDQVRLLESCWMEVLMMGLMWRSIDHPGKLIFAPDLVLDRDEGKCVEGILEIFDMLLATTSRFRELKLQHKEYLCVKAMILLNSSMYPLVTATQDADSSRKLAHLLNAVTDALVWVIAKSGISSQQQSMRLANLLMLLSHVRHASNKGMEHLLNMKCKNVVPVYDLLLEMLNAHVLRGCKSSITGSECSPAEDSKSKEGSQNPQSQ

Row | Structure (SMILES) | Relative binding affinity [1] | Efficacy [2] | Efficacy [3]
1 | Oc1ccc(-n2nc3ccccc3c2Cl)cc1 | 0.03 | – | –
2 | Oc1ccc(-n2nc3ccc(O)cc3c2-c2ccccc2)cc1 | 0.04 | 28% | 11%
3 | Oc1ccc2nn(-c3ccc(O)c(Cl)c3)cc2c1 | 0.07 | – | –
4 | Oc1ccc(-n2cc3ccc(O)c(Br)c3n2)cc1 | 0.02 | 29% | 1.4%
5 | Oc1ccc2nn(-c3ccccc3)c(Cl)c2c1 | 0.014 | – | –
6 | Oc1ccc2nn(-c3ccccc3)cc2c1 | < 0.004 | – | –
7 | Oc1ccc(-n2cc3cc(O)ccc3n2)cc1 | 0.049 | 90% | 47%
8 | Oc1ccc(-n2nc3c(Cl)c(O)ccc3c2Cl)cc1 | 0.07 | – | –
9 | Oc1ccc2nn(-c3ccc(O)c(Cl)c3)c(Cl)c2c1 | 0.023 | – | –
10 | Oc1ccc(-n2cc3ccc(O)cc3n2)cc1 | 0.008 | 75% | 1.7%
11 | Oc1ccc(-n2cc3ccccc3n2)cc1 | 0.02 | – | –

Results, then the compound that gave them:

Row | Relative binding affinity [1] | Efficacy [2] | Efficacy [3] | Structure (SMILES)
12 | 3.9 | 74% | 78% | Oc1ccc(-n2nc3ccc(O)cc3c2C(F)(F)F)cc1
13 | 0.17 | 58% | 85% | Oc1ccc(-n2nc3ccc(O)cc3c2I)cc1
14 | 1.4 | 56% | 82% | N#Cc1c2cc(O)ccc2nn1-c1ccc(O)cc1
15 | 0.14 | – | – | CC(C)c1c2cc(O)ccc2nn1-c1ccc(O)cc1
16 | 0.08 | 100% | 63% | CCc1c2cc(O)ccc2nn1-c1ccc(O)cc1
17 | 0.03 | 87% | 57% | Cc1c2cc(O)ccc2nn1-c1ccc(O)cc1
18 | 0.06 | – | – | C=CCc1c2cc(O)ccc2nn1-c1ccc(O)cc1
19 | 0.18 | 67% | 66% | Oc1ccc(-n2nc3ccc(O)cc3c2Br)cc1
20 | 0.08 | – | – | Oc1ccc(-n2nc3cc(O)ccc3c2Cl)cc1
21 | 0.3 | 89% | 88% | Oc1ccc(-n2nc3ccc(O)cc3c2Cl)cc1
22 | 0.04 | – | – | CCCc1c2cc(O)ccc2nn1-c1ccc(O)cc1
